One data set has as its target T1, S. aureus ThrRS (Staphylococcus aureus, UniProt Q2FXP7).
T1 sequence (Q2FXP7 1-645): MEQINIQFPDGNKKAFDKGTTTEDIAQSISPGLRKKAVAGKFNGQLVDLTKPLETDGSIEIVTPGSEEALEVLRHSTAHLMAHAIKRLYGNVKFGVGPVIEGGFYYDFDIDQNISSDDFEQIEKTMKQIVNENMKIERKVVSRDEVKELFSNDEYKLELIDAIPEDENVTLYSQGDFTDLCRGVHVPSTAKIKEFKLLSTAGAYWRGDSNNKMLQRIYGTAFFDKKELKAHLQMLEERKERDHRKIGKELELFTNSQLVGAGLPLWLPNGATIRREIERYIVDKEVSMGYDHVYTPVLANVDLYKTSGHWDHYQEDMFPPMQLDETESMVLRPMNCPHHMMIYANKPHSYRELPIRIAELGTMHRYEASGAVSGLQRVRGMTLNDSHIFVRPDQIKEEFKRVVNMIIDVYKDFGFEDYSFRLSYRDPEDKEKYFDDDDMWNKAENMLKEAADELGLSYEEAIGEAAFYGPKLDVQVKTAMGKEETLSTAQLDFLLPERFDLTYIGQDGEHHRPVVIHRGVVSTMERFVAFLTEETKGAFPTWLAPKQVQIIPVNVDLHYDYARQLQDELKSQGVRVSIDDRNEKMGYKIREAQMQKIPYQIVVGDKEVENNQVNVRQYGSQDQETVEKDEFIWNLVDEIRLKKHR
Briefly: In vitro aminoacylation assay. The data set is classed as biochemical. Conditions: read-out: inhibition of S. aureus ThrRS. In a few lines:
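S. aureus ThrRS expressed in E. coli BL21(DE3)pLysS (0.25 mM IPTG, 3 h, 37 °C), purified on DEAE then heparin columns. Started with 10 mM ATP; 10 min, 37 °C; TCA-precipitated on filters, scintillation-counted; at least duplicates.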

For a further data set, the system named is HEK293 cells. Briefly: MTT assay, cytotoxicity. The data set is classed as cell-based, human. Conditions: at a concentration of 100 μM; 72 h. In a few lines: (§1)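 HEK293 cells kept in DMEM with 10% FBS plus penicillin/streptomycin, 37 °C, 5% CO2. Seeded at 2 × 10^5 cells/mL and grown 24 h, then exposed 72 h to test compound in DMSO (final DMSO below 0.5%) at various concentrations. MTT (5 mg/mL solution) added for 4 h; formazan dissolved in DMSO, A540 read; viability expressed as percent of untreated control cells.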

A further data set can be described thus: MTT assay, cytotoxicity. It is filed as cell-based, human. Conditions: human, HEK293 cells. In a few lines: as §1

The inhibition is the drop in the measured response relative to a control, in per cent. Usually EC50 stands for the concentration that produces a half-maximal response. High values mean lower potency in that assay, low ones higher potency in that assay.

With `COc1ccc(C(=O)CSc2nc3ccc([N+](=O)[O-])cc3s2)cc1` [compound 1, 1-(4-methoxy-phenyl)-2-(6-nitro-benzothiazol-2-ylsulfanyl)-ethanone], the inhibition at 100 µM on S. aureus ThrRS was 88.5%. Further, the “cytotoxicity toward HEK293” value in the data set on HEK293 cells is “not cytotoxic”.

`Cc1ccc([N+](=O)[O-])cc1NC(=O)COc1ccccc1C(C)(C)C` [compound 2, 2-(2-tert-butyl-phenoxy)-N-(2-methyl-5-nitro-phenyl)-acetamide]: the inhibition at 100 µM on S. aureus ThrRS came out at 85.6%. For the same molecule, in the data set on HEK293 cells, the “cytotoxicity toward HEK293” value is “not cytotoxic”.

`CCOC(=O)c1c(-c2ccc(Cl)cc2)csc1NC(=O)CN1CC(C)OC(C)C1` (stereo not drawn) [compound 8, 4-(4-chloro-phenyl)-2-[2-(2,6-dimethyl-morpholin-4-yl)-acetylamino]-thiophene-3-carboxylic acid ethyl ester]: the inhibition at 100 µM at S. aureus ThrRS stood at 78.3%. In addition, the “cytotoxicity toward HEK293” value in the data set on HEK293 cells was “not cytotoxic”.

With `Cc1cc(I)ccc1N1C(=O)CC(Sc2ncccc2C(=O)O)C1=O` (stereo not drawn) [compound 11, 2-[1-(4-iodo-2-methyl-phenyl)-2,5-dioxo-pyrrolidin-3-ylsulfanyl]-nicotinic acid], on S. aureus ThrRS, the inhibition at 100 µM came to 78.6%. Also, in “MTT assay, cytotoxicity”, the EC50 at 72 h is > 100 µM. For the same molecule, in the data set with HEK293 cells, the “decrease of the growth of HEK293 cells” value amounted to 30%.

The values are drawn from publication PMC8482496 (ACS Omega, 2021).
